The values that follow come from ChEMBL document CHEMBL1138270, “Antimycobacterial activities of novel 1-(cyclopropyl/tert-butyl/4-fluorophenyl)-1,4-dihydro- 6-nitro-4-oxo-7-(substituted secondary amino)-1,8-naphthyridine-3-carboxylic acid” (J Med Chem, 2007).

Structures are written as SMILES. Converted amounts (≈) assume the structure as drawn.

This experiment has as its system Mycobacterium tuberculosis. Put plainly: Antimycobacterial activity against multi-drug-resistant Mycobacterium tuberculosis by agar dilution method. The experiment is classed as functional. In outline: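 MIC was determined by agar dilution, in duplicate.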
Compound `CC1(C)COCN1c1nc2c(cc1[N+](=O)[O-])c(=O)c(C(=O)O)cn2C(C)(C)C` registered an MIC of 0.1 µM (≈ 0.039 µg/mL). In the case of `O=C(O)c1cn(-c2ccc(F)cc2)c2nc(N3CCN(C(c4ccccc4)c4ccc(Cl)cc4)CC3)c([N+](=O)[O-])cc2c1=O` (stereo not drawn) it was 0.31 µM (≈ 0.19 µg/mL); in that of `O=C(O)c1cn(-c2ccc(F)cc2)c2nc(N3CCC(O)(c4ccc(Cl)cc4)CC3)c([N+](=O)[O-])cc2c1=O`, 0.72 µM (≈ 0.388 µg/mL). In the case of `CC(C)(C)n1cc(C(=O)O)c(=O)c2cc([N+](=O)[O-])c(N3CCC(N4CCCCC4)CC3)nc21` it was 1.7 µM (≈ 0.778 µg/mL); in that of `O=C(O)c1cn(C2CC2)c2nc(N3CCC(n4c(=O)[nH]c5cc(Cl)ccc54)CC3)c([N+](=O)[O-])cc2c1=O`, 0.74 µM (≈ 0.388 µg/mL). The compound `CC(C)(C)n1cc(C(=O)O)c(=O)c2cc([N+](=O)[O-])c(N3CCC(n4c(=O)[nH]c5cc(Cl)ccc54)CC3)nc21` had an MIC of 2.88 µM (≈ 1.56 µg/mL). In turn, `CCN(CC)C(=O)C1CCCN(c2nc3c(cc2[N+](=O)[O-])c(=O)c(C(=O)O)cn3-c2ccc(F)cc2)C1` (stereo not drawn) showed an MIC of 1.52 µM (≈ 0.777 µg/mL). This MIC lies about 1.9-fold lower than the previous one. In the case of `CC(C)(C)n1cc(C(=O)O)c(=O)c2cc([N+](=O)[O-])c(N3CCN(Cc4ccc5c(c4)OCO5)CC3)nc21` it was 3.06 µM (≈ 1.56 µg/mL); in that of `CC(C)(C)n1cc(C(=O)O)c(=O)c2cc([N+](=O)[O-])c(N3CCC4(CC3)OCCO4)nc21`, 0.44 µM (≈ 0.19 µg/mL); in that of `CC(C)(C)NC(=O)C1c2ccccc2CCN1c1nc2c(cc1[N+](=O)[O-])c(=O)c(C(=O)O)cn2C1CC1` (stereo not drawn), 6.19 µM (≈ 3.13 µg/mL).

The compound `O=C(O)c1cn(-c2ccc(F)cc2)c2nc(N3CCSCC3)c([N+](=O)[O-])cc2c1=O` showed a minimum inhibitory concentration (MIC) of 0.91 µM (≈ 0.392 µg/mL). In the case of `CC(C)(C)n1cc(C(=O)O)c(=O)c2cc([N+](=O)[O-])c(N3CCSCC3)nc21` it was 0.48 µM (≈ 0.188 µg/mL); in that of `CN1CCN(c2nc3c(cc2[N+](=O)[O-])c(=O)c(C(=O)O)cn3-c2ccc(F)cc2)CC1c1ccccc1` (stereo not drawn), 0.18 µM (≈ 0.0906 µg/mL); in that of `CN1CCN(c2nc3c(cc2[N+](=O)[O-])c(=O)c(C(=O)O)cn3C(C)(C)C)CC1c1ccccc1` (stereo not drawn), 0.84 µM (≈ 0.391 µg/mL).

`O=C(O)c1cn(C2CC2)c2nc(N3CCN(C(=O)C4COc5ccccc5O4)CC3)c([N+](=O)[O-])cc2c1=O` (stereo not drawn) registered an MIC of 1.49 µM (≈ 0.777 µg/mL). To `CC1CN(c2nc3c(cc2[N+](=O)[O-])c(=O)c(C(=O)O)cn3C2CC2)CC(C)O1` (stereo not drawn) belongs 4.02 µM (≈ 1.56 µg/mL).

`O=C(O)c1cn(-c2ccc(F)cc2)c2nc(N3CCC(N4CCCCC4)CC3)c([N+](=O)[O-])cc2c1=O`: it took 1.57 µM (≈ 0.778 µg/mL) to inhibit growth (MIC). As to `CC(C)(C)n1cc(C(=O)O)c(=O)c2cc([N+](=O)[O-])c(N3CCN(C(=O)C4COc5ccccc5O4)CC3)nc21` (stereo not drawn), the lowest concentration to inhibit growth (MIC) was 2.9 µM (≈ 1.56 µg/mL). This MIC lies about 1.8-fold higher than the previous one.

Consider `O=C(O)c1cn(C2CC2)c2nc(N3CCN(C(=O)c4ccco4)CC3)c([N+](=O)[O-])cc2c1=O`, for which the MIC was found to be 3.44 µM (≈ 1.56 µg/mL). To `CC(C)(C)NC(=O)C1c2ccccc2CCN1c1nc2c(cc1[N+](=O)[O-])c(=O)c(C(=O)O)cn2C(C)(C)C` (stereo not drawn) belongs 1.49 µM (≈ 0.777 µg/mL). In the case of `O=C(O)c1cn2c(n1)CN(c1nc3c(cc1[N+](=O)[O-])c(=O)c(C(=O)O)cn3C1CC1)CC2` it was 1.77 µM (≈ 0.779 µg/mL); in that of `CC(C)(C)n1cc(C(=O)O)c(=O)c2cc([N+](=O)[O-])c(N3CCN(C(=O)c4ccco4)CC3)nc21`, 3.32 µM (≈ 1.56 µg/mL); in that of `O=C(O)c1cn(C2CC2)c2nc(N3CCN(Cc4ccc5c(c4)OCO5)CC3)c([N+](=O)[O-])cc2c1=O`, 1.58 µM (≈ 0.78 µg/mL). As for `CC(C)(C)n1cc(C(=O)O)c(=O)c2cc([N+](=O)[O-])c(N3CCn4cc(C(=O)O)nc4C3)nc21`, it took 0.42 µM (≈ 0.192 µg/mL) to inhibit growth (MIC). To `COc1ccc(CC2C3=C(CCCC3)CCN2c2nc3c(cc2[N+](=O)[O-])c(=O)c(C(=O)O)cn3C2CC2)cc1` (stereo not drawn) belongs 0.74 µM (≈ 0.393 µg/mL); to `CC1CN(c2nc3c(cc2[N+](=O)[O-])c(=O)c(C(=O)O)cn3-c2ccc(F)cc2)CC(C)O1` (stereo not drawn), 0.43 µM (≈ 0.19 µg/mL); to `O=C(O)c1cn2c(n1)CN(c1nc3c(cc1[N+](=O)[O-])c(=O)c(C(=O)O)cn3-c1ccc(F)cc1)CC2`, 0.38 µM (≈ 0.188 µg/mL). In the case of `O=C(O)c1cn(-c2ccc(F)cc2)c2nc(N3CCN(C(=O)c4ccco4)CC3)c([N+](=O)[O-])cc2c1=O` it was 1.54 µM (≈ 0.781 µg/mL).

The compound `O=C(O)c1cn(-c2ccc(F)cc2)c2nc(N3CCC(n4c(=O)[nH]c5cc(Cl)ccc54)CC3)c([N+](=O)[O-])cc2c1=O` gave an MIC of 0.62 µM (≈ 0.359 µg/mL). `CC(C)(C)NC(=O)C1c2ccccc2CCN1c1nc2c(cc1[N+](=O)[O-])c(=O)c(C(=O)O)cn2-c1ccc(F)cc1` (stereo not drawn) returned an MIC of 1.39 µM (≈ 0.778 µg/mL). Against the preceding compound, the MIC is about 2.2-fold higher.

On to `CC(C)(C)n1cc(C(=O)O)c(=O)c2cc([N+](=O)[O-])c(N3CCC(O)(c4ccc(Cl)cc4)CC3)nc21`, for which the lowest concentration to inhibit growth (MIC) was 1.56 µM (≈ 0.781 µg/mL).

`COc1c(N2CCNC(C)C2)c(F)cc2c(=O)c(C(=O)O)cn(C3CC3)c12` (stereo not drawn) [GATIFLOXACIN] gave an MIC of 8.34 µM (≈ 3.13 µg/mL).

`NNC(=O)c1ccncc1` [ISONIAZID] showed an MIC of 45.6 µM (≈ 6.25 µg/mL). Against the preceding compound, the MIC is about 5.5-fold higher.
